Results taken from ChEMBL document CHEMBL1124400, “Synthesis and evaluation of antileukemic activity of 5-thienyl- or 5-(2-furyl)-2,3-dihydro-6,7-bis(hydroxymethyl)-1H-pyrrolizine bis(alkylcarbamates) and derivatives” (J Med Chem, 1989).
“And” between values parts separate entries of the source, which are not always exact repeats. Identical values can stand only once.

Experiments:
Mus musculus [1] = assay: MST of mitomycin 2 mg/kg treated group x 100/MST of untreated control group at a dose of 50 mg/kg in L1210 leukemic mice; type: functional
Outline: (§1)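 Reference group of 8 B6D2F1 mice bearing ip-grafted 10⁵ L1210 cells (day 0), given mitomycin 2 mg/kg in distilled water ip on days 1, 5 and 9. Controls were 12 mice given vehicle only. Mortality was followed daily with autopsy. Ref I = mitomycin-group MST × 100/control MST, run alongside each test experiment.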

Mus musculus [2] = assay: Median survival time of treated group / untreated group, when 50 mg/kg compound is administered intraperitoneally in L1210 leukemic mice; type: functional; settings: route intraperitoneal
Outline: (§2)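 Male 3-month-old B6D2F1 mice, 10⁵ L1210 cells ip on day 0. Compound was given ip on days 1, 5 and 9 in aqueous 20% Tween 80 (0.1–0.2 mL per 20 g), 8 mice per group. Twelve vehicle controls. Daily mortality with autopsy to assign leukemic versus toxic death. I = treated MST × 100/control MST. Wilcoxon test, p < 0.05; active if I > 125 and p < 0.05.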

[3] = Ratio, I x 100/ref I at a dose of 20 mg/kg in L1210 leukemic mice; type: functional
Outline: (§3)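 Male B6D2F1 mice, 3 months old, received 10^5 L1210 cells ip on day 0. Dosing was ip on days 1, 5 and 9 in 20% aqueous Tween 80, 0.1–0.2 mL per 20 g, with 8 mice per group. There were 12 vehicle controls and 8 mice given mitomycin 2 mg/kg ip in water. Daily mortality was recorded, with autopsies. Ratio = treated-group MST ×100/reference-group MST; Wilcoxon, p<0.05.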

Mus musculus [4] = assay: MST of mitomycin 2 mg/kg treated group x 100/MST of untreated control group at a dose of 20 mg/kg in L1210 leukemic mice; type: functional; outline: as §1
Mus musculus [5] = assay: Median survival time of treated group / untreated group, when 100 mg/kg compound is administered intraperitoneally in L1210 leukemic mice; type: functional; settings: route intraperitoneal; outline: as §2
[6] = Lethal dose in L1210 leukemic mice, by administering compound intraperitoneally; type: toxicity, organism-based; settings: mouse, in vivo, ip
Outline: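 Male B6D2F1 mice (3 months old) received 10⁵ L1210 leukemia cells ip on day 0. One day later they were given compound ip. Mortality was recorded daily for 9 days and the acute LD50 expressed in mg/kg.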

Mus musculus [7] = assay: Median survival time of treated group / untreated group, when 20 mg/kg compound is administered intraperitoneally in L1210 leukemic mice; type: functional; settings: route intraperitoneal; outline: as §2
[8] = Ratio, I x 100/ref I at a dose of 100 mg/kg in L1210 leukemic mice; type: functional; outline: as §3
Mus musculus [9] = assay: MST of mitomycin 2 mg/kg treated group x 100/MST of untreated control group at a dose of 100 mg/kg in L1210 leukemic mice; type: functional; outline: as §1
[10] = Ratio, I x 100/ref I at a dose of 50 mg/kg in L1210 leukemic mice; type: functional; outline: as §3
[11] = Ratio, I x 100/ref I at a dose of 16 mg/kg in L1210 leukemic mice; type: functional; outline: as §3
Mus musculus [12] = assay: Median survival time of treated group / untreated group, when 16 mg/kg compound is administered intraperitoneally in L1210 leukemic mice; type: functional; settings: route intraperitoneal; outline: as §2
Mus musculus [13] = assay: MST of mitomycin 2 mg/kg treated group x 100/MST of untreated control group at a dose of 40 mg/kg in L1210 leukemic mice; type: functional; outline: as §1
[14] = Ratio of acute lethal dose to the efficient dose at 100 mg/kg dose; type: functional
Outline: (§4)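 Ratio of acute LD50 to efficient dose. LD50 came from single ip dosing one day after ip grafting of 10⁵ L1210 cells in B6D2F1 mice, with 9-day mortality. The efficient dose came from ip treatment on days 1, 5 and 9 in the median-survival test.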

[15] = Ratio, I x 100/ref I at a dose of 40 mg/kg in L1210 leukemic mice; type: functional; outline: as §3
Mus musculus [16] = assay: Median survival time of treated group / untreated group, when 75 mg/kg compound is administered intraperitoneally in L1210 leukemic mice; type: functional; settings: route intraperitoneal; outline: as §2
Mus musculus [17] = assay: Median survival time of treated group / untreated group, when 40 mg/kg compound is administered intraperitoneally in L1210 leukemic mice; type: functional; settings: route intraperitoneal; outline: as §2
[18] = Ratio of acute lethal dose to the efficient dose at 85 mg/kg dose; type: functional; outline: as §4
Mus musculus [19] = assay: MST of mitomycin 2 mg/kg treated group x 100/MST of untreated control group at a dose of 16 mg/kg in L1210 leukemic mice; type: functional; outline: as §1
Mus musculus [20] = assay: Median survival time of treated group / untreated group, when 100 mg/kg compound is administered intraperitoneally in L1210 leukemic mice; settings: route intraperitoneal
Mus musculus [21] = assay: MST of mitomycin 2 mg/kg treated group x 100/MST of untreated control group at a dose of 75 mg/kg in L1210 leukemic mice; type: functional; outline: as §1
[22] = Ratio, I x 100/ref I at a dose of 75 mg/kg in L1210 leukemic mice
[23] = Ratio, I x 100/ref I at a dose of 4 mg/kg in L1210 leukemic mice; type: functional; outline: as §3
[24] = Ratio, I x 100/ref I at a dose of 15 mg/kg in L1210 leukemic mice; type: functional; outline: as §3
Mus musculus [25] = assay: Median survival time of treated group / untreated group, when 10 mg/kg compound is administered intraperitoneally in L1210 leukemic mice; type: functional; settings: route intraperitoneal; outline: as §2
Mus musculus [26] = assay: MST of mitomycin 2 mg/kg treated group x 100/MST of untreated control group at a dose of 15 mg/kg in L1210 leukemic mice; type: functional; outline: as §1
[27] = Ratio, I x 100/ref I at a dose of 10 mg/kg in L1210 leukemic mice; type: functional; outline: as §3
Mus musculus [28] = assay: Median survival time of treated group / untreated group, when 15 mg/kg compound is administered intraperitoneally in L1210 leukemic mice; type: functional; settings: route intraperitoneal; outline: as §2
Mus musculus [29] = assay: Median survival time of treated group / untreated group, when 4 mg/kg compound is administered intraperitoneally in L1210 leukemic mice; type: functional; settings: route intraperitoneal; outline: as §2
Mus musculus [30] = assay: MST of mitomycin 2 mg/kg treated group x 100/MST of untreated control group at a dose of 10 mg/kg in L1210 leukemic mice; type: functional; outline: as §1
Mus musculus [31] = assay: MST of mitomycin 2 mg/kg treated group x 100/MST of untreated control group at a dose of 4 mg/kg in L1210 leukemic mice; type: functional; outline: as §1
[32] = Ratio of acute lethal dose to the efficient dose at 20 mg/kg; type: functional; outline: as §4
[33] = Ratio, I x 100/ref I at a dose of 8 mg/kg in L1210 leukemic mice; type: functional; outline: as §3
Mus musculus [34] = assay: Median survival time of treated group / untreated group, when 8 mg/kg compound is administered intraperitoneally in L1210 leukemic mice; type: functional; settings: route intraperitoneal; outline: as §2
Mus musculus [35] = assay: MST of mitomycin 2 mg/kg treated group x 100/MST of untreated control group at a dose of 8 mg/kg in L1210 leukemic mice; type: functional; outline: as §1

CNC(=O)OCc1c(COC(=O)NC)c(-c2ccco2)n2c1CCC2
Ref I oncostatic index (Mus musculus [1]): 117 | Oncostatic index (Mus musculus [2]): 108 | Ratio [3]: 86 | Ref I oncostatic index (Mus musculus [4]): 117 | Oncostatic index (Mus musculus [5]): 100 | LD50 [6]: > 150 mg/kg | Oncostatic index (Mus musculus [7]): 100 | Ratio [8]: 80 | Ref I oncostatic index (Mus musculus [9]): 125 | Ratio [10]: 92

CNC(=O)OCc1c(COC(=O)NC)c(-c2ccsc2)n2c1CCC2
Ratio [11]: 80 | Oncostatic index (Mus musculus [12]): 100 | Ref I oncostatic index (Mus musculus [13]): 125 | Ratio [14]: 1.2 | Ratio [15]: 80 | Oncostatic index (Mus musculus [16]): 120 | Oncostatic index (Mus musculus [17]): 100 | Ratio [18]: 1.4 | LD50 [6]: > 150 mg/kg | Ref I oncostatic index (Mus musculus [19]): 125 | Oncostatic index (Mus musculus [20]): 120 | Ratio [8]: 86 | Ref I oncostatic index (Mus musculus [9]): 140 | Ref I oncostatic index (Mus musculus [21]): 140 and 126 | Ratio [22]: 86

CC(C)NC(=O)OCc1c(COC(=O)NC(C)C)c(-c2cccs2)n2c1CCC2
Ratio [23]: 66 | Ratio [24]: 90 | LD50 [6]: 35 mg/kg | Oncostatic index (Mus musculus [25]): 129 | Ref I oncostatic index (Mus musculus [26]): 139 | Ratio [27]: 79 | Oncostatic index (Mus musculus [28]): 125 | Oncostatic index (Mus musculus [29]): 108 | Ref I oncostatic index (Mus musculus [30]): 163 | Ref I oncostatic index (Mus musculus [31]): 164

CNC(=O)OCc1c(COC(=O)NC)c(-c2cccs2)n2c1CSC2
Ratio [32]: 2.5 | Ratio [33]: 86 | Ratio [3]: 103 | Oncostatic index (Mus musculus [34]): 100 | Ref I oncostatic index (Mus musculus [35]): 117 | Ref I oncostatic index (Mus musculus [4]): 121 | LD50 [6]: 50 mg/kg | Oncostatic index (Mus musculus [7]): 125
